Reference: ChEMBL document CHEMBL1134466 (J Med Chem, 2001)

What was measured:
Mus musculus [1] = assay: Antitumor activity against B16 murine melanoma at a dose of 7.5 mg/kg (ip) measured as 60-day survivors (% LTS); type: functional
How it was run: (§1)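 Female B6D2F1 mice given 0.2 mL fresh B16 tumor brei ip (day 0), from sc-grown B16 in the same strain. Randomized 10/group and dosed ip on days 1-5 in 0.2 mL 1:2:7 Cremophor:ethanol:saline, freshly made. Mice monitored daily and weighed twice weekly; weight change taken on day 8. T/C = 100% × MST treated/control. 60-day survivors counted as long-term and excluded from MST.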

Mus musculus [2] = assay: Antitumor activity in MX-1 Xenograft Model at a dose of 25 mg/kg (ip) measured as number of mice with partial tumor regression; type: functional
How it was run: (§2)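 Nude mice implanted sc by trocar in right foreflank with 1-2 mm3 MX-1 fragments. At ca. 5 × 5 mm (~10 days), pair-matched into groups of 10. Dosed ip days 1-5 in 0.2 mL 1:2:7 Cremophor:ethanol:saline. Weights and caliper measurements taken twice weekly; weight change on day 8. GI = 100% × (1 − tumor weight treated/control). Partial shrinkage = final tumor weight below day-1 weight; complete = tumor gone.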

Mus musculus [3] = assay: Antitumor activity against B16 murine melanoma at a dose of 50 mg/kg (ip) measured as percent weight change on day 8; type: functional; how it was run: as §1
Mus musculus [4] = assay: Antitumor activity against B16 murine melanoma at a dose of 50 mg/kg (ip) measured as 60-day survivors (% LTS); type: functional; how it was run: as §1
Mus musculus [5] = assay: Antitumor activity against B16 murine melanoma at a dose of 7.5 mg/kg (ip) measured as increased life span (% T/C); type: functional; how it was run: as §1
Mus musculus [6] = assay: Antitumor activity in MX-1 Xenograft Model at a dose of 25 mg/kg (ip) measured as percent growth inhibition; type: functional; settings: read-out: GI; how it was run: as §2
Mus musculus [7] = assay: (§3) Toxicity to bone marrow granulocyte/macrophage progenitors per femur at a dose of 150 mg/kg (ip); type: organism-based; design: dose 150 mg/kg; settings: in vivo
How it was run: (§4)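 Male B6D2F1 mice (5/group) given drug or vehicle ip, single dose or daily ×5. Femoral marrow harvested 24 h after the last dose and plated at 2 × 10^4 viable nucleated cells/mL in methylcellulose (0.8%) medium with 20% FBS and 10% pokeweed mitogen-stimulated spleen-conditioned medium. Cultured 7 days at 37 °C, 5% CO2; colonies >50 cells counted. Mean colonies given as % of control per femur, mean ± SEM.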

Mus musculus [8] = assay: Antitumor activity in MX-1 Xenograft Model at a dose of 50 mg/kg (ip) measured as percent weight change on day 8; type: functional; how it was run: as §2
Mus musculus [9] = assay: (§5) Toxicity to bone marrow granulocyte/macrophage progenitors per femur at a dose of 200 mg/kg (ip); type: organism-based; design: dose 200 mg/kg; settings: in vivo; how it was run: as §4
Mus musculus [10] = assay: Antitumor activity against B16 murine melanoma at a dose of 7.5 mg/kg (ip) measured as percent weight change on day 8; type: functional; how it was run: as §1
Mus musculus [11] = assay: Antitumor activity against B16 murine melanoma at a dose of 50 mg/kg (ip) measured as increased life span (% T/C); type: functional; how it was run: as §1
Mus musculus [12] = assay: Antitumor activity in MX-1 Xenograft Model at a dose of 25 mg/kg (ip) measured as number of mice with complete tumor regression; type: functional; how it was run: as §2
Mus musculus [13] = assay: Antitumor activity in MX-1 Xenograft Model at a dose of 50 mg/kg (ip) measured as number of mice with partial tumor regression; type: functional; how it was run: as §2
Mus musculus [14] = assay: Toxicity to bone marrow granulocyte/macrophage progenitors per femur at a dose of 100 mg/kg (ip); type: functional; how it was run: as §4
Mus musculus [15] = assay: Antitumor activity in MX-1 Xenograft Model at a dose of 50 mg/kg (ip) measured as percent growth inhibition; type: functional; settings: read-out: GI; how it was run: as §2
Mus musculus [16] = assay: Antitumor activity in MX-1 Xenograft Model at a dose of 50 mg/kg (ip) measured as number of mice with complete tumor regression; type: functional; how it was run: as §2
Mus musculus [17] = assay: as §3; type: functional; how it was run: as §4
Mus musculus [18] = assay: Toxicity to bone marrow granulocyte/macrophage progenitors per femur at a dose of 50 mg/kg (ip); type: functional; how it was run: as §4
Mus musculus [19] = assay: Antitumor activity against B16 murine melanoma at a dose of 5 mg/kg (ip) measured as increased life span (% T/C); type: functional; how it was run: as §1
Mus musculus [20] = assay: Antitumor activity against B16 murine melanoma at a dose of 5 mg/kg (ip) measured as 60-day survivors (% LTS); type: functional; how it was run: as §1
Mus musculus [21] = assay: Antitumor activity against B16 murine melanoma at a dose of 100 mg/kg (ip) measured as 60-day survivors (% LTS); type: functional; how it was run: as §1
Mus musculus [22] = assay: as §5; type: functional; how it was run: as §4
Mus musculus [23] = assay: Antitumor activity against B16 murine melanoma at a dose of 100 mg/kg (ip) measured as percent weight change on day 8; type: functional; how it was run: as §1
Mus musculus [24] = assay: Antitumor activity against B16 murine melanoma at a dose of 100 mg/kg (ip) measured as increased life span (% T/C); type: functional; how it was run: as §1

SMILES	Weight change (Mus musculus [3]) [%]	LTS (Mus musculus [4]) [%]	Weight change (Mus musculus [8]) [%]	T/C (Mus musculus [11]) [%]	No. partial (Mus musculus [13])	Control (Mus musculus [14]) [%]	inhibition in vivo at 50 mg/kg (Mus musculus [15]) [%]	No. total (Mus musculus [16])	Control (Mus musculus [17]) [%]	Control (Mus musculus [18]) [%]	also measured
O=[N+]([O-])c1ccc(COP(=O)(N(CCCl)CCCl)N(CCCl)CCCl)s1	8	0	1	166	–	–	–	–	–	–	LTS (Mus musculus [1]): 20%; No. partial (Mus musculus [2]): 10; T/C (Mus musculus [5]): 248%; inhibition in vivo at 25 mg/kg (Mus musculus [6]): > 99%; Control (Mus musculus [7]): 106%; Control (Mus musculus [9]): 81%; Weight change (Mus musculus [10]): 10%; No. total (Mus musculus [12]): 0
O=[N+]([O-])c1ccc(COP(=O)(N(CCBr)CCBr)N(CCBr)CCBr)o1	11	0	11	202	6	32	> 99	4	23	102	–
O=[N+]([O-])c1ccc(COP(=O)(N(CCBr)CCBr)N(CCBr)CCBr)s1	10	–	–	–	–	64	–	–	–	93	T/C (Mus musculus [19]): 185%; LTS (Mus musculus [20]): 0%
O=[N+]([O-])c1ccc(COP(=O)(N(CCCl)CCCl)N(CCCl)CCCl)o1	–	–	2	–	7	100	99	0	104	–	LTS (Mus musculus [21]): 10%; Control (Mus musculus [22]): 26%; Weight change (Mus musculus [23]): 6%; T/C (Mus musculus [24]): 172%
